According to ChEMBL document CHEMBL3232870, “Discovery of 3-(4-methanesulfonylphenoxy)-N-[1-(2-methoxy-ethoxymethyl)-1H-pyrazol-3-yl]-5-(3-methylpyridin-2-yl)-benzamide as a novel glucokinase activator (GKA) for the treatment of type 2 diabetes mellitus” (Bioorg Med Chem, 2014):

Experiments:
[1] = target: T1, Hexokinase-4 (Homo sapiens) (UniProt P35557); assay: Activity of recombinant human pancreatic glucokinase assessed as glucose half-maximal saturation concentration
T1 sequence (whole entry): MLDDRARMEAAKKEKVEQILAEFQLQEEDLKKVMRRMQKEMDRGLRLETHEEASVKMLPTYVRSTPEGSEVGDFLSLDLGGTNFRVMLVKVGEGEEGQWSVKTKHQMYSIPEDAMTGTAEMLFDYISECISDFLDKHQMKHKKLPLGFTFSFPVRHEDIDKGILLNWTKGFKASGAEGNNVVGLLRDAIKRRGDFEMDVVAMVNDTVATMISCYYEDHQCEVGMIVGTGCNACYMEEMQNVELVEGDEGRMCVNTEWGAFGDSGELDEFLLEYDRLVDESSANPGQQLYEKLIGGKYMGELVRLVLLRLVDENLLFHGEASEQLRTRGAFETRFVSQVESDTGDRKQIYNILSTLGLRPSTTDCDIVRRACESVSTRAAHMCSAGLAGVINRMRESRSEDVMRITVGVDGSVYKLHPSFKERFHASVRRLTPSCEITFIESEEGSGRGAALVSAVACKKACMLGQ
Outline: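 Purified recombinant human pancreatic glucokinase coupled enzymatic assay, compounds in DMSO. Buffer: HEPES pH 7.4, KCl, MgCl2, DTT, ATP, NADP, G6PDH. Half-saturation glucose concentration S0.5 was reported. Values are means of three duplicate runs.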

[2] = tested on: Mus musculus; assay: Antidiabetic activity in po dosed C57BL/J6 mouse assessed as reduction of glucose AUC preincubated for 30 mins followed by glucose challenge measured after 30 to 180 mins by oral glucose tolerance test

SMILES	S50 [1] [mM]	Activity [2]
Cc1cccnc1-c1cc(Oc2ccc(S(C)(=O)=O)cc2)cc(C(=O)Nc2nc(CN3CCOCC3)cs2)c1	3.24	–
CCNC(=O)Cc1csc(NC(=O)c2cc(Oc3ccc(S(C)(=O)=O)cc3)cc(-c3ncccc3C)c2)n1	4.35	–
C#CCNCc1csc(NC(=O)c2cc(Oc3ccc(S(C)(=O)=O)cc3)cc(-c3ncccc3C)c2)n1	2.21	–
CCCNCc1csc(NC(=O)c2cc(Oc3ccc(S(C)(=O)=O)cc3)cc(-c3ncccc3C)c2)n1	4.51	–
Cc1cccnc1-c1cc(Oc2ccc(S(C)(=O)=O)cc2)cc(C(=O)Nc2nc(CC(=O)NC3CC3)cs2)c1	1.78	–
COCCOCn1ccc(NC(=O)c2cc(Oc3ccc(S(C)(=O)=O)cc3)cc(-c3ncccc3C)c2)n1	2.33	Dose-dependent effect
Cc1cccnc1-c1cc(Oc2ccc(S(C)(=O)=O)cc2)cc(C(=O)Nc2ncc(F)s2)c1	1.95	–
CCN(CC)Cc1csc(NC(=O)c2cc(Oc3ccc(S(C)(=O)=O)cc3)cc(-c3ncccc3C)c2)n1	5.79	–
COC(CNCc1csc(NC(=O)c2cc(Oc3ccc(S(C)(=O)=O)cc3)cc(-c3ncccc3C)c2)n1)OC	0.57	–
COCCN(C)Cc1csc(NC(=O)c2cc(Oc3ccc(S(C)(=O)=O)cc3)cc(-c3ncccc3C)c2)n1	4.56	–
Cc1cccnc1-c1cc(Oc2ccc(S(C)(=O)=O)cc2)cc(C(=O)Nc2nc(CNC(C)C)cs2)c1	3.98	–
Cc1cccnc1-c1cc(Oc2ccc(S(C)(=O)=O)cc2)cc(C(=O)Nc2nc(CN3CCN(C)CC3)cs2)c1	3.44	–
Cc1cccnc1-c1cc(Oc2ccc(S(C)(=O)=O)cc2)cc(C(=O)Nc2nc(CN3CCNCC3)cs2)c1	3.08	–
Cc1cccnc1-c1cc(Oc2ccc(S(C)(=O)=O)cc2)cc(C(=O)Nc2ccn(CCN3CCOCC3)n2)c1	3.54	–
Cc1cccnc1-c1cc(Oc2ccc(S(C)(=O)=O)cc2)cc(C(=O)Nc2ccn(C)n2)c1	3.89	–
Cc1cccnc1-c1cc(Oc2ccc(S(C)(=O)=O)cc2)cc(C(=O)Nc2nccs2)c1	2.01	–
COCCN(CCOC)Cc1csc(NC(=O)c2cc(Oc3ccc(S(C)(=O)=O)cc3)cc(-c3ncccc3C)c2)n1	5.43	–
COCC(C)NCc1csc(NC(=O)c2cc(Oc3ccc(S(C)(=O)=O)cc3)cc(-c3ncccc3C)c2)n1 (centres undefined)	2.27	–
